Reference: ChEMBL document CHEMBL4715736, “Identification of anticancer agents based on the thieno[2,3-b]pyridine and 1H-pyrazole molecular scaffolds” (2016)

These molecules were tested on SF-295 (assay: Growth inhibition of human SF-295 cells assessed as cell growth at 10 uM incubated for 48 hrs by sulforhodamine B assay relative to control). Conditions: read-out: Activity.
Type: functional
How it was run: (§1)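 Run by the NCI Developmental Therapeutics Program as part of its 60-line human tumour panel. Each compound tested at a single 10 µM dose. Growth expressed as % relative to untreated control cells (100%).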

Structure (SMILES)	growth at 10 µM
COc1ccc(-c2ccn(S(=O)(=O)c3ccc(C)cc3)n2)cc1	78.5%

The molecules below were run on MOLT-4 (assay: Growth inhibition of human MOLT-4 cells assessed as cell growth at 10 uM incubated for 48 hrs by sulforhodamine B assay relative to control). Conditions: read-out: Activity.
Type: functional
How it was run: (§2)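 Submitted to the NCI Developmental Therapeutics Program for the NCI60 human tumour cell line panel. First screen at a single 10 µM concentration. Read-out is growth relative to untreated control cells set at 100%.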

Structure (SMILES)	growth at 10 µM
COc1ccc(-c2ccn(S(=O)(=O)c3ccc(C)cc3)n2)cc1	95.2%

The molecules below were run on UACC-62 (assay: Growth inhibition of human UACC-62 cells assessed as cell growth at 10 uM incubated for 48 hrs by sulforhodamine B assay relative to control). Conditions: read-out: Activity.
Type: functional
How it was run: as §1

Structure (SMILES)	growth at 10 µM
COc1ccc(-c2ccn(S(=O)(=O)c3ccc(C)cc3)n2)cc1	70.9%

These molecules were tested on NCI-H460 (assay: Growth inhibition of human NCI-H460 cells assessed as cell growth at 10 uM incubated for 48 hrs by sulforhodamine B assay relative to control). Conditions: read-out: Activity.
Type: functional
How it was run: as §2

Structure (SMILES)	growth at 10 µM
COc1ccc(-c2ccn(S(=O)(=O)c3ccc(C)cc3)n2)cc1	81%

What follows are molecules tested on A549 (assay: Growth inhibition of human A549/ATCC cells assessed as cell growth at 10 uM incubated for 48 hrs by sulforhodamine B assay relative to control). Conditions: read-out: Activity.
Type: functional
How it was run: (§3)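 NCI Developmental Therapeutics Program NCI60 panel. Compounds that were active in the 10 µM one-dose screen went on to dose–response testing. Growth at each concentration is expressed relative to untreated control (100%). GI50 (concentration giving 50% of maximal inhibition of proliferation) and TGI (concentration giving total growth inhibition) were derived from the curves.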

Structure (SMILES)	growth at 10 µM
COc1ccc(-c2ccn(S(=O)(=O)c3ccc(C)cc3)n2)cc1	79.7%

Each molecule was assayed on OVCAR-3 (assay: Growth inhibition of human OVCAR-3 cells assessed as cell growth at 10 uM incubated for 48 hrs by sulforhodamine B assay relative to control). Conditions: read-out: Activity.
Type: functional
How it was run: as §1

Structure (SMILES)	growth at 10 µM
COc1ccc(-c2ccn(S(=O)(=O)c3ccc(C)cc3)n2)cc1	89.3%

These molecules were tested on NCI-H226 (assay: Growth inhibition of human NCI-H226 cells assessed as cell growth at 10 uM incubated for 48 hrs by sulforhodamine B assay relative to control). Conditions: read-out: Activity.
Type: functional
How it was run: as §2

Structure (SMILES)	growth at 10 µM
COc1ccc(-c2ccn(S(=O)(=O)c3ccc(C)cc3)n2)cc1	68.5%

The molecules below were run on A498 (assay: Growth inhibition of human A498 cells assessed as cell growth at 10 uM incubated for 48 hrs by sulforhodamine B assay relative to control). Conditions: read-out: Activity.
Type: functional
How it was run: as §3

Structure (SMILES)	growth at 10 µM
COc1ccc(-c2ccn(S(=O)(=O)c3ccc(C)cc3)n2)cc1	63.2%

The molecules below were run on HOP-62 (assay: Growth inhibition of human HOP-62 cells assessed as cell growth at 10 uM incubated for 48 hrs by sulforhodamine B assay relative to control). Conditions: read-out: Activity.
Type: functional
How it was run: as §2

Structure (SMILES)	growth at 10 µM
COc1ccc(-c2ccn(S(=O)(=O)c3ccc(C)cc3)n2)cc1	108%

The molecules below were run on CCRF-CEM (assay: Growth inhibition of human CCRF-CEM cells assessed as cell growth at 10 uM incubated for 48 hrs by sulforhodamine B assay relative to control). Conditions: read-out: Activity.
Type: functional
How it was run: as §3

Structure (SMILES)	growth at 10 µM
COc1ccc(-c2ccn(S(=O)(=O)c3ccc(C)cc3)n2)cc1	85.7%

Each molecule was assayed on UACC-257 (assay: Growth inhibition of human UACC-257 cells assessed as cell growth at 10 uM incubated for 48 hrs by sulforhodamine B assay relative to control). Conditions: read-out: Activity.
Type: functional
How it was run: as §1

Structure (SMILES)	growth at 10 µM
COc1ccc(-c2ccn(S(=O)(=O)c3ccc(C)cc3)n2)cc1	79.9%

Each molecule was assayed on MDA-MB-468 (assay: Growth inhibition of human MDA-MB-468 cells assessed as cell growth at 10 uM incubated for 48 hrs by sulforhodamine B assay relative to control). Conditions: read-out: Activity.
Type: functional
How it was run: as §2

Structure (SMILES)	growth at 10 µM
COc1ccc(-c2ccn(S(=O)(=O)c3ccc(C)cc3)n2)cc1	46.1%

What follows are molecules tested on HCT-15 (assay: Growth inhibition of human HCT-15 cells assessed as cell growth at 10 uM incubated for 48 hrs by sulforhodamine B assay relative to control). Conditions: read-out: Activity.
Type: functional
How it was run: as §2

Structure (SMILES)	growth at 10 µM
COc1ccc(-c2ccn(S(=O)(=O)c3ccc(C)cc3)n2)cc1	84.2%

What follows are molecules tested on HL-60(TB) (assay: Growth inhibition of human HL-60(TB) cells assessed as cell growth at 10 uM incubated for 48 hrs by sulforhodamine B assay relative to control). Conditions: read-out: Activity.
Type: functional
How it was run: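 Screened by the NCI Developmental Therapeutics Program on its panel of 60 human tumour cell lines. Compounds were first tested at a single 10 µM dose, and compounds active there went to dose-response curves. Growth is expressed relative to untreated control (100%). GI50 (50% of maximal proliferation inhibition) and TGI (total growth inhibition) were derived from the dose-response data.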

Structure (SMILES)	growth at 10 µM
COc1ccc(-c2ccn(S(=O)(=O)c3ccc(C)cc3)n2)cc1	114%

The molecules below were run on NCI-H322M (assay: Growth inhibition of human NCI-H322M cells assessed as cell growth at 10 uM incubated for 48 hrs by sulforhodamine B assay relative to control). Conditions: read-out: Activity.
Type: functional
How it was run: as §2

Structure (SMILES)	growth at 10 µM
COc1ccc(-c2ccn(S(=O)(=O)c3ccc(C)cc3)n2)cc1	96.7%

The molecules below were run on SF-539 (assay: Growth inhibition of human SF-539 cells assessed as cell growth at 10 uM incubated for 48 hrs by sulforhodamine B assay relative to control). Conditions: read-out: Activity.
Type: functional
How it was run: as §1

Structure (SMILES)	growth at 10 µM
COc1ccc(-c2ccn(S(=O)(=O)c3ccc(C)cc3)n2)cc1	97%

These molecules were tested on MDA-MB-435 (assay: Growth inhibition of human MDA-MB-435 cells assessed as cell growth at 10 uM incubated for 48 hrs by sulforhodamine B assay relative to control). Conditions: read-out: Activity.
Type: functional
How it was run: as §2

Structure (SMILES)	growth at 10 µM
COc1ccc(-c2ccn(S(=O)(=O)c3ccc(C)cc3)n2)cc1	94.1%

Each molecule was assayed on SN12C (assay: Growth inhibition of human SN12C cells assessed as cell growth at 10 uM incubated for 48 hrs by sulforhodamine B assay relative to control). Conditions: read-out: Activity.
Type: functional
How it was run: as §1

Structure (SMILES)	growth at 10 µM
COc1ccc(-c2ccn(S(=O)(=O)c3ccc(C)cc3)n2)cc1	86.9%

These molecules were tested on RXF 393 (assay: Growth inhibition of human RXF 393 cells assessed as cell growth at 10 uM incubated for 48 hrs by sulforhodamine B assay relative to control). Conditions: read-out: Activity.
Type: functional
How it was run: as §1

Structure (SMILES)	growth at 10 µM
COc1ccc(-c2ccn(S(=O)(=O)c3ccc(C)cc3)n2)cc1	86.3%

Each molecule was assayed on NCI/ADR-RES (assay: Growth inhibition of human NCI/ADR-RES cells assessed as cell growth at 10 uM incubated for 48 hrs by sulforhodamine B assay relative to control). Conditions: read-out: Activity.
Type: functional
How it was run: as §2

Structure (SMILES)	growth at 10 µM
COc1ccc(-c2ccn(S(=O)(=O)c3ccc(C)cc3)n2)cc1	78.7%

The molecules below were run on M14 (assay: Growth inhibition of human M14 cells assessed as cell growth at 10 uM incubated for 48 hrs by sulforhodamine B assay relative to control). Conditions: read-out: Activity.
Type: functional
How it was run: as §2

Structure (SMILES)	growth at 10 µM
COc1ccc(-c2ccn(S(=O)(=O)c3ccc(C)cc3)n2)cc1	90%

These molecules were tested on SNB-75 (assay: Growth inhibition of human SNB-75 cells assessed as cell growth at 10 uM incubated for 48 hrs by sulforhodamine B assay relative to control). Conditions: read-out: Activity.
Type: functional
How it was run: as §1

Structure (SMILES)	growth at 10 µM
COc1ccc(-c2ccn(S(=O)(=O)c3ccc(C)cc3)n2)cc1	92.5%

The molecules below were run on IGROV-1 (assay: Growth inhibition of human IGROV-1 cells assessed as cell growth at 10 uM incubated for 48 hrs by sulforhodamine B assay relative to control). Conditions: read-out: Activity.
Type: functional
How it was run: as §2

Structure (SMILES)	growth at 10 µM
COc1ccc(-c2ccn(S(=O)(=O)c3ccc(C)cc3)n2)cc1	81.5%

These molecules were tested on PC-3 (assay: Growth inhibition of human PC-3 cells assessed as cell growth at 10 uM incubated for 48 hrs by sulforhodamine B assay relative to control). Conditions: read-out: Activity.
Type: functional
How it was run: as §1

Structure (SMILES)	growth at 10 µM
COc1ccc(-c2ccn(S(=O)(=O)c3ccc(C)cc3)n2)cc1	81.2%

These molecules were tested on Hs-578T (assay: Growth inhibition of human Hs-578T cells assessed as cell growth at 10 uM incubated for 48 hrs by sulforhodamine B assay relative to control). Conditions: read-out: Activity.
Type: functional
How it was run: as §2

Structure (SMILES)	growth at 10 µM
COc1ccc(-c2ccn(S(=O)(=O)c3ccc(C)cc3)n2)cc1	96%

The molecules below were run on HOP-92 (assay: Growth inhibition of human HOP-92 cells assessed as cell growth at 10 uM incubated for 48 hrs by sulforhodamine B assay relative to control). Conditions: read-out: Activity.
Type: functional
How it was run: as §2

Structure (SMILES)	growth at 10 µM
COc1ccc(-c2ccn(S(=O)(=O)c3ccc(C)cc3)n2)cc1	79.9%

These molecules were tested on SK-MEL-28 (assay: Growth inhibition of human SK-MEL-28 cells assessed as cell growth at 10 uM incubated for 48 hrs by sulforhodamine B assay relative to control). Conditions: read-out: Activity.
Type: functional
How it was run: as §1

Structure (SMILES)	growth at 10 µM
COc1ccc(-c2ccn(S(=O)(=O)c3ccc(C)cc3)n2)cc1	103%

The molecules below were run on U-251 (assay: Growth inhibition of human U-251 cells assessed as cell growth at 10 uM incubated for 48 hrs by sulforhodamine B assay relative to control). Conditions: read-out: Activity.
Type: functional
How it was run: as §1

Structure (SMILES)	growth at 10 µM
COc1ccc(-c2ccn(S(=O)(=O)c3ccc(C)cc3)n2)cc1	81.9%

What follows are molecules tested on HCT-116 (assay: Growth inhibition of human HCT-116 cells assessed as cell growth at 10 uM incubated for 48 hrs by sulforhodamine B assay relative to control). Conditions: read-out: Activity.
Type: functional
How it was run: as §2

Structure (SMILES)	growth at 10 µM
COc1ccc(-c2ccn(S(=O)(=O)c3ccc(C)cc3)n2)cc1	73.5%

These molecules were tested on OVCAR-5 (assay: Growth inhibition of human OVCAR-5 cells assessed as cell growth at 10 uM incubated for 48 hrs by sulforhodamine B assay relative to control). Conditions: read-out: Activity.
Type: functional
How it was run: as §1

Structure (SMILES)	growth at 10 µM
COc1ccc(-c2ccn(S(=O)(=O)c3ccc(C)cc3)n2)cc1	112%

What follows are molecules tested on SK-MEL-5 (assay: Growth inhibition of human SK-MEL-5 cells assessed as cell growth at 10 uM incubated for 48 hrs by sulforhodamine B assay relative to control). Conditions: read-out: Activity.
Type: functional
How it was run: as §1

Structure (SMILES)	growth at 10 µM
COc1ccc(-c2ccn(S(=O)(=O)c3ccc(C)cc3)n2)cc1	68.3%

What follows are molecules tested on KM12 (assay: Growth inhibition of human KM12 cells assessed as cell growth at 10 uM incubated for 48 hrs by sulforhodamine B assay relative to control). Conditions: read-out: Activity.
Type: functional
How it was run: as §2

Structure (SMILES)	growth at 10 µM
COc1ccc(-c2ccn(S(=O)(=O)c3ccc(C)cc3)n2)cc1	89.7%

What follows are molecules tested on Malme-3M (assay: Growth inhibition of human Malme-3M cells assessed as cell growth at 10 uM incubated for 48 hrs by sulforhodamine B assay relative to control). Conditions: read-out: Activity.
Type: functional
How it was run: as §2

Structure (SMILES)	growth at 10 µM
COc1ccc(-c2ccn(S(=O)(=O)c3ccc(C)cc3)n2)cc1	88.4%

The molecules below were run on UO-31 (assay: Growth inhibition of human UO-31 cells assessed as cell growth at 10 uM incubated for 48 hrs by sulforhodamine B assay relative to control). Conditions: read-out: Activity.
Type: functional
How it was run: as §1

Structure (SMILES)	growth at 10 µM
COc1ccc(-c2ccn(S(=O)(=O)c3ccc(C)cc3)n2)cc1	75.9%
